# Assay results published in ChEMBL document CHEMBL3861971, “Cinnamoyloxy-mammeisin Isolated from Geopropolis Attenuates Inflammatory Process by Inhibiting Cytokine Production: Involvement of MAPK, AP-1, and NF-κB” (J Nat Prod, 2016).
# Calls of active or inactive are those of the source. No cut-off for these calls is given here.
# Columns and labels:
# RAW264.7 [1] = test: Inhibition of JNK phosphorylation in peptidoglycan-stimulated mouse RAW264.7 cells at 6 uM pretreated for 30 mins followed by peptidoglycan stimulation for 15 mins by Western blot method; type: cell-based
# Procedure, shortened: (§1)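 RAW 264.7 cells (2×10^6/well) pretreated with 6 µM 30 min before PG 5 µg/mL. Lysed with RIPA plus protease/phosphatase inhibitors after 15 min of stimulation. Phospho-ERK1/2, SAPK/JNK and p38 detected by Western blot with chemiluminescence. n = 3 or 4.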
# [2] = molecular target: Mitogen-activated protein kinase 1 and 3 (ERK2 and ERK1) (Mus musculus) (UniProt P63085+Q63844); test: Inhibition of ERK1/2 phosphorylation in peptidoglycan-stimulated mouse RAW264.7 cells at 6 uM pretreated for 30 mins followed by peptidoglycan stimulation for 15 mins by Western blot method; type: cell-based; procedure, shortened: as §1
# Mus musculus [3] = test: Antiinflammatory activity in specific pathogen-free C57BL/6 mouse assessed as inhibition of carrageenan-induced neutrophil migration into peritoneal cavity at 300 ug/kg, administered subcutaneously for 30 mins prior to carrageenan challenge measured after 4 hrs using Neubauer chamber by optical microscopic analysis; type: functional
# Procedure, shortened: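 Male C57BL/6 SPF mice (20–22 g) pretreated sc (vehicle 1% DMSO in PBS), 30 min before ip carrageenan 500 µg/cavity. Peritoneal neutrophils determined 4 h later. Differential count of 100 cells by optical microscopy (100×). Expressed as neutrophils per cavity.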
# Mus musculus [4] = test: Anti-inflammatory activity in specific pathogen-free C57BL/6 mouse assessed as inhibition of carrageenan-induced leukocyte rolling into mesenteric venules at 300 ug/kg administered subcutaneously for 30 mins prior to carrageenan challenge measured after 2 hrs for 10 mins by intravital microscopic analysis; type: functional
# Mus musculus [5] = test: Antiinflammatory activity in specific pathogen-free C57BL/6 mouse assessed as inhibition of carrageenan-induced leukocyte adhesion in mesenteric venules at 300 ug/kg administered subcutaneously for 30 mins prior to carrageenan challenge measured after 4 hrs by intravital microscopy; type: functional
# Mus musculus [6] = test: Anti-inflammatory activity in specific pathogen-free C57BL/6 mouse assessed as reduction in carrageenan-induced TNF-alpha release in peritoneal cavity at 300 ug/kg administered subcutaneously for 30 mins prior to carrageenan challenge measured after 1.5 hrs by ELISA; type: functional
# Procedure, shortened: (§2)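 Mice (male C57BL/6 SPF) dosed sc in 1% DMSO/PBS 30 min ahead of ip carrageenan 500 µg/cavity. Peritoneal cavity sampled at 1.5 h for TNF-α and at 3 h for CXCL2/MIP-2. Levels measured by ELISA, expressed as pg/mL or pg/mg tissue.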
# Mus musculus [7] = test: Antiinflammatory activity in specific pathogen-free C57BL/6 mouse assessed as reduction in carrageenan-induced CXCL2/MIP-2 release in peritoneal cavity at 300 ug/kg administered subcutaneously for 30 mins prior to carrageenan challenge measured after 3 hrs by ELISA; type: functional; procedure, shortened: as §2
# Mus musculus [8] = test: Antiinflammatory activity in specific pathogen-free C57BL/6 mouse assessed as inhibition of mBSA-induced neutrophil migration into joint cavity at 100 ug/kg, administered post 21 days of immunization subcutaneously for 30 mins prior to mBSA challenge measured after 6 hrs by cell counting method; type: functional
# Procedure, shortened: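 C57BL/6 SPF males immunized sc with mBSA 500 µg in Complete Freund's adjuvant/PBS emulsion, boosted days 7 and 14 with Incomplete Freund's adjuvant plus mBSA. Compound given sc 30 min before ia mBSA 30 µg/joint on day 21. At 6 h joint cavity washed with PBS/EDTA, then total and differential leukocyte counts.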
# Mus musculus [9] = test: Antiinflammatory activity in specific pathogen-free C57BL/6 mouse assessed as reduction of mBSA-induced TNF-alpha release in joint cavity at 100 ug/kg, administered post 21 days of immunization subcutaneously for 30 mins prior mBSA challenge measured after 1.5 hrs by ELISA; type: functional
# Procedure, shortened: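 Immunized mice (mBSA/Freund's adjuvant, boosts days 7 and 14) treated sc 30 min before day-21 ia mBSA 30 µg/joint. TNF-α in the joint measured by ELISA 1.5 h after challenge.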
# Mus musculus [10] = test: Antiinflammatory activity in specific pathogen-free C57BL/6 mouse assessed as reduction in mBSA-induced myeloperoxidase activity in joint cavity at 100 ug/kg administered post 21 days of immunization subcutaneously for 30 mins prior to mBSA challenge measured after 6 hrs by bioluminescence assay; type: functional
# Procedure, shortened: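 mBSA-immunized C57BL/6 mice pretreated sc 30 min before ia mBSA 30 µg/joint. At 6 h, under anesthesia, mice given ip bioluminescent myeloperoxidase probe 100 mg/kg. Joints imaged on IVIS Spectrum, read out as radiance (p/sec/cm²/sr).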
# RAW264.7 [11] = test: Antiinflammatory activity in mouse RAW264.7 cells assessed as inhibition of peptidoglycan-stimulated TNFalpha production at 0.6 to 6 uM pretreated 30 mins prior to peptidoglycan challenge measured after 4 hrs by ELISA; type: functional, cell-based
# Procedure, shortened: (§3)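 RAW 264.7 cells grown in RPMI/10% FBS, plated at 2×10^5/well overnight. Pretreated with 0.6, 2 or 6 µM 30 min before PG 5 µg/mL or LPS 10 ng/mL. Supernatant collected at 4 h for TNF-α and CXCL2/MIP-2 ELISA. Mean ± SEM, n = 3–5.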
# RAW264.7 [12] = test: Antiinflammatory activity in mouse RAW264.7 cells assessed as inhibition of LPS-stimulated TNFalpha production at 0.6 to 6 uM pretreated 30 mins prior to LPS challenge measured after 4 hrs by ELISA; type: functional, cell-based; procedure, shortened: as §3
# RAW264.7 [13] = test: Antiinflammatory activity in mouse RAW264.7 cells assessed as inhibition of peptidoglycan-stimulated CXCL2/MIP-2 release at 0.6 to 6 uM pretreated 30 mins prior to peptidoglycan challenge measured after 4 hrs by ELISA; type: functional, cell-based; procedure, shortened: as §3
# RAW264.7 [14] = test: Antiinflammatory activity in mouse RAW264.7 cells assessed as inhibition of LPS-stimulated CXCL2/MIP-2 release at 0.6 to 6 uM pretreated 30 mins prior to LPS challenge measured after 4 hrs by ELISA; type: functional, cell-based; procedure, shortened: as §3
# Mus musculus [15] = species on record: Mus musculus; test: Cytotoxicity against mouse RAW264.7 cells assessed as induction of apoptosis at 6 uM measured after 4 hrs by Annexin V-FTIC/propidium iodide staining-based flow cytometric analysis; type: toxicity, cell-based; settings: raw264.7, 4 h
# Procedure, shortened: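 RAW 264.7 cells (2×10^6/well, overnight) exposed to 6 µM for 4 h, then washed into annexin buffer. Stained with annexin V-FITC (1:50, 4 °C, 20 min) and then PI (1:100). Analysed by flow cytometry, about 10 000 gated events. Three to four separate experiments.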
# Mus musculus [16] = species on record: Mus musculus; test: Cytotoxicity against mouse RAW264.7 cells at 6 uM measured after 4 hrs by MTT assay; type: toxicity, cell-based; settings: raw264.7, 4 h
# Procedure, shortened: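 RAW 264.7 cells (2×10^5/well, overnight) exposed to 6 µM for 4 h. MTT 1 mg/mL in RPMI added for 2 h. Formazan taken up in absolute ethanol and absorbance read at 540 nm.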
# [17] = molecular target: MAP kinase p38 (Mus musculus) (UniProt P47811+O08911+Q9WUI1+Q9Z1B7); test: Inhibition of MAPK p38 phosphorylation in peptidoglycan-stimulated mouse RAW264.7 cells at 6 uM pretreated for 30 mins followed by peptidoglycan stimulation for 15 mins by Western blot method; type: cell-based; procedure, shortened: as §1
# RAW264.7 [18] = test: Inhibition of NFkappaB activation (unknown origin) expressed in mouse RAW264.7 cells at 0.6 to 6 uM pretreated for 30 mins followed by peptidoglycan challenge measured after 4 hrs by luciferase reporter gene assay; type: cell-based; settings: Homo sapiens
# Procedure, shortened: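 RAW 264.7 cells stably carrying an NF-κB-driven luciferase reporter, plated at 3×10^5/well overnight. Pretreated with 0.6–6 µM 30 min before PG 5 µg/mL. Lysed in Tris-NaCl-Tween buffer at 4 h, luciferin reagent added and luminescence read. n = 3–5.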
# [19] = molecular target: Transcription factor Jun (Mus musculus) (UniProt P05627); test: Inhibition of c-jun phosphorylation in peptidoglycan-stimulated mouse RAW264.7 cells at 6 uM pretreated for 30 mins followed by peptidoglycan stimulation for 30 mins by immunofluorescence method
# Sequence of Transcription factor Jun (Mus musculus) (P05627 whole entry): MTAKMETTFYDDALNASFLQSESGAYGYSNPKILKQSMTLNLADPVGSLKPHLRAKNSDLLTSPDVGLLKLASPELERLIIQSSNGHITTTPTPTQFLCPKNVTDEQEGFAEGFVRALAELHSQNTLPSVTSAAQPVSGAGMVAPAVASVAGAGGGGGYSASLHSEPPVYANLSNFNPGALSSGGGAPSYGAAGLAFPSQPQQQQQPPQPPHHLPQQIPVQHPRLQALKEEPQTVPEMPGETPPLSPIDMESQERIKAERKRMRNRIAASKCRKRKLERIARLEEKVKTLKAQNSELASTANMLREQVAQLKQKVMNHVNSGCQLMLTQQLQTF
# Sequence of Mitogen-activated protein kinase 1 and 3 (ERK2 and ERK1) (Mus musculus) (P63085 whole entry, looked up): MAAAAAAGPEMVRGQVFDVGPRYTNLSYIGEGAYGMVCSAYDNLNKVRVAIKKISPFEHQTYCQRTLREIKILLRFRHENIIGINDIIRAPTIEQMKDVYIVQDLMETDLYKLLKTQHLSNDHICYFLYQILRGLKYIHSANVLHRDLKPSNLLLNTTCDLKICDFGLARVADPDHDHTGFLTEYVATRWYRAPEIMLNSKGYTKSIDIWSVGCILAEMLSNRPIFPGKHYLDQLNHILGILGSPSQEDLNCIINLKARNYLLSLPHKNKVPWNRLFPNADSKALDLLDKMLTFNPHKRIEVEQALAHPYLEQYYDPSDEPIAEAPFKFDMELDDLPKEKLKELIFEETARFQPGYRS
# Sequence of Mitogen-activated protein kinase 1 and 3 (ERK2 and ERK1) (Mus musculus) (Q63844 whole entry, looked up): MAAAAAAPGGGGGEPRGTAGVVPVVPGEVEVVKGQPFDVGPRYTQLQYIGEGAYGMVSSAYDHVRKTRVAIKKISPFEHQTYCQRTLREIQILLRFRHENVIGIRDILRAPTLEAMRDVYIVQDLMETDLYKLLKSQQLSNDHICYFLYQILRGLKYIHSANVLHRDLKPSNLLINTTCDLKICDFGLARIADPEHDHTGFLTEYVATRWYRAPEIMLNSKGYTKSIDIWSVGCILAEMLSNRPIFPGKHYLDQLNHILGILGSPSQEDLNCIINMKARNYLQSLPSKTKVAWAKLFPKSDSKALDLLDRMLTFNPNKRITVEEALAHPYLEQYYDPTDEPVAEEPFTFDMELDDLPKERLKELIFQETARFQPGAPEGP
compound,measurement,setting,value
CC(C)=CCc1c(O)c(C(=O)CC(C)COC(=O)/C=C/c2ccccc2)c(O)c2c(-c3ccccc3)cc(=O)oc12 (centres undefined),inhibition,RAW264.7 [1],Active
same,inhibition,[2],Active
same,inhibition,Mus musculus [3],Active
same,inhibition,Mus musculus [4],Active
same,inhibition,Mus musculus [5],Active
same,Activity,Mus musculus [6],Active
same,Activity,Mus musculus [7],Active
same,inhibition,Mus musculus [8],Active
same,Activity,Mus musculus [9],Active
same,Activity,Mus musculus [10],Active
same,inhibition,RAW264.7 [11],Active
same,inhibition,RAW264.7 [12],Active
same,inhibition,RAW264.7 [13],Active
same,inhibition,RAW264.7 [14],Active
same,Activity,Mus musculus [15],Non-Toxic
same,Activity,Mus musculus [16],Non-Toxic
same,inhibition,[17],Active
same,inhibition,RAW264.7 [18],Active
same,inhibition,[19],Active
